In ChEMBL document CHEMBL4138056, “T- and B-cell immunosuppressive activity of novel α-santonin analogs with humoral and cellular immune response in Balb/c mice” (Medchemcomm, 2017):

How the values were obtained:
[1] = tested on: Murine T-cell line; assay: Immunostimulant activity in Balb/c mouse T cells assessed as induction of ConA-induced cell proliferation at 10 uM after 48 hrs by MTT assay relative to control
[2] = tested on: Murine T-cell line; assay: Cytotoxicity against Balb/c mouse T cells assessed as decrease in cell survival at 10 uM by MTT assay; format: cell-based
Method in brief: (§1)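 Balb/c splenocytes (RBC lysed with tris-ammonium chloride, trypan blue viability) seeded at 1×10^6 cells/mL with Con A or LPS (10 μg/mL each) and test agent at 1, 10 or 100 μM for 48 h at 37 °C, 5% CO2; MTT added for 4 h, formazan dissolved in DMSO, OD 540 nm. Cytotoxicity scored +/−; triplicate, three separate experiments.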

[3] = tested on: B-cell line; assay: Immunosuppressive activity in Balb/c mouse B cells assessed as inhibition of LPS-induced cell proliferation at 100 uM after 48 hrs by MTT assay relative to control; format: functional
Method in brief: (§2)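 Balb/c spleen single-cell suspension, RBCs lysed with tris-ammonium chloride, viability by trypan blue; 1×10^6 cells/mL stimulated with LPS (10 μg/mL) for B cells, test agent 1, 10 or 100 μM, 48 h at 37 °C, 5% CO2. MTT 4 h, DMSO solubilization, OD 540 nm; % change vs mitogen control; triplicate, three separate experiments.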

[4] = tested on: Murine T-cell line; assay: Cytotoxicity against Balb/c mouse T cells assessed as decrease in cell survival at 1 uM by MTT assay; format: cell-based
Method in brief: as §1

[5] = tested on: B-cell line; assay: Cytotoxicity against Balb/c mouse B cells assessed as decrease cell survival at 10 uM by MTT assay; format: cell-based
Method in brief: as §1

[6] = tested on: Murine T-cell line; assay: Immunosuppressive activity in Balb/c mouse T cells assessed as inhibition of ConA-induced cell proliferation at 1 uM after 48 hrs by MTT assay relative to control
[7] = tested on: B-cell line; assay: Immunosuppressive activity in Balb/c mouse B cells assessed as inhibition of LPS-induced cell proliferation at 1 uM after 48 hrs by MTT assay relative to control; format: functional
Method in brief: as §2

[8] = tested on: B-cell line; assay: Immunosuppressive activity in Balb/c mouse B cells assessed as inhibition of LPS-induced cell proliferation at 10 uM after 48 hrs by MTT assay relative to control; format: functional
Method in brief: as §2

[9] = tested on: B-cell line; assay: Cytotoxicity against Balb/c mouse B cells assessed as decrease cell survival at 100 uM by MTT assay; format: cell-based
Method in brief: as §1

[10] = tested on: B-cell line; assay: Cytotoxicity against Balb/c mouse B cells assessed as decrease cell survival at 1 uM by MTT assay; format: cell-based
Method in brief: as §1

[11] = tested on: Murine T-cell line; assay: Immunosuppressive activity in Balb/c mouse T cells assessed as inhibition of ConA-induced cell proliferation at 100 uM after 48 hrs by MTT assay relative to control
[12] = tested on: Murine T-cell line; assay: Cytotoxicity against Balb/c mouse T cells assessed as decrease in cell survival at 100 uM by MTT assay; format: cell-based
Method in brief: as §1

[13] = tested on: Murine T-cell line; assay: Immunosuppressive activity in Balb/c mouse T cells assessed as inhibition of ConA-induced cell proliferation at 10 uM after 48 hrs by MTT assay relative to control
[14] = tested on: B-cell line; assay: Immunostimulant activity in Balb/c mouse B cells assessed as induction of LPS-induced cell proliferation at 100 uM after 48 hrs by MTT assay relative to control; format: cell-based
Method in brief: as §2

[15] = tested on: Murine T-cell line; assay: Immunostimulant activity in Balb/c mouse T cells assessed as induction of ConA-induced cell proliferation at 100 uM after 48 hrs by MTT assay relative to control
[16] = tested on: B-cell line; assay: Immunostimulant activity in Balb/c mouse B cells assessed as induction of LPS-induced cell proliferation at 1 uM after 48 hrs by MTT assay relative to control; format: cell-based
Method in brief: as §2

[17] = tested on: Mus musculus; assay: Inhibition of humoral immune response in Balb/c mouse assessed as decrease in sheep RBC hemagglutination at 25 mg/kg, po qd administered 6 consecutive days measured on day 7 by micro titration method relative to control; format: functional; conditions: 168 h
Method in brief: (§3)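 Female Balb/c mice, groups of six, immunized with SRBC and dosed orally; blood taken on day 7 for primary antibody titre, hemagglutination titre determined by modified microtitration; suppression versus control group.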

[18] = tested on: Mus musculus; assay: Inhibition of delayed-type hypersensitivity reaction in Balb/c mouse assessed as decrease in sheep RBC-induced footpad thickness at 25 mg/kg, po qd administered 6 consecutive days followed by sheep RBC challenge measured after 24 to 48 hrs by spheromicrometer relative to control; format: functional
Method in brief: (§4)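 Female Balb/c mice, groups of six, SRBC-immunized; oral dosing starting 2 h after SRBC, then once daily. Six days later baseline left hind footpad thickness read by spheromicrometer, then intradermal footpad challenge with 20 μL of 5×10^9 SRBC/mL; thickness re-measured at 24 and 48 h versus control group.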

[19] = tested on: Mus musculus; assay: Inhibition of delayed-type hypersensitivity reaction in Balb/c mouse assessed as decrease in sheep RBC-induced footpad thickness at 12.5 mg/kg, po qd administered 6 consecutive days followed by sheep RBC challenge measured after 24 to 48 hrs by spheromicrometer relative to control; format: functional
Method in brief: as §4

[20] = tested on: Mus musculus; assay: Inhibition of humoral immune response in Balb/c mouse assessed as decrease in sheep RBC hemagglutination at 6.25 mg/kg, po qd administered 6 consecutive days measured on day 7 by micro titration method relative to control; format: functional; conditions: 168 h
Method in brief: as §3

[21] = tested on: B-cell line; assay: Immunostimulant activity in Balb/c mouse B cells assessed as induction of LPS-induced cell proliferation at 10 uM after 48 hrs by MTT assay relative to control; format: cell-based
Method in brief: as §2

| SMILES | Activity [2] | inhibition at 100 µM [3] | Activity [4] | Activity [5] | inhibition at 1 µM [6] | inhibition at 1 µM [7] | inhibition at 10 µM [8] | Activity [9] | Activity [10] | inhibition at 100 µM [11] | Activity [12] | inhibition at 10 µM [13] | Activity [14] | Activity [15] | also measured |
| --- | --- | --- | --- | --- | --- | --- | --- | --- | --- | --- | --- | --- | --- | --- | --- |
| CC1=C2[C@H]3OC(=O)[C@@H](C)[C@@H]3CC[C@@]2(C)C=CC1=O [SANTONIN] | Non-Toxic | 33.2% | Non-Toxic | Non-Toxic | 35.4% | 19% | 27.1% | Non-Toxic | Non-Toxic | 8.16% | Non-Toxic | – | – | – | Activity [1]: 3.55% |
| Cc1cc(O)c(C)c2c1CC[C@H]1[C@H](C)C(=O)O[C@@H]21 | Toxic | – | Toxic | Toxic | 22.1% | 23.3% | 24.9% | Toxic | Toxic | – | Toxic | 27.4% | 38.25% | 58.13% | – |
| Cc1cc(OC(=O)C(C)C)c(C)c2c1CC[C@H]1[C@H](C)C(=O)O[C@@H]21 | Non-Toxic | 52.1% | Non-Toxic | Non-Toxic | 53.3% | – | 33.3% | Non-Toxic | Non-Toxic | 73.2% | Non-Toxic | 61.5% | – | – | Activity [16]: 20.83% |
| Cc1cc(OC(=O)C(C)(C)C)c(C)c2c1CC[C@H]1[C@H](C)C(=O)O[C@@H]21 | Non-Toxic | 80.5% | Non-Toxic | Non-Toxic | 35.1% | 48.7% | 66% | Non-Toxic | Non-Toxic | 75% | Non-Toxic | 58.1% | – | – | inhibition in vivo at 25 mg/kg [17]: 41%; inhibition in vivo at 25 mg/kg [18]: 35%; inhibition in vivo at 12.5 mg/kg [19]: 30%; inhibition in vivo at 6.25 mg/kg [20]: 28% |
| Cc1cc(OCc2ccccc2)c(C)c2c1CC[C@H]1[C@H](C)C(=O)O[C@@H]21 | Non-Toxic | – | Non-Toxic | Non-Toxic | 58% | 53% | 74% | Toxic | Non-Toxic | – | Toxic | 60% | 29% | 16% | – |
| CCCCC(=O)Oc1cc(C)c2c(c1C)[C@@H]1OC(=O)[C@@H](C)[C@@H]1CC2 | Non-Toxic | – | Non-Toxic | Non-Toxic | 43.2% | 2.08% | 49% | Toxic | Non-Toxic | – | Toxic | 29.6% | 6.25% | 28.16% | – |
| CCCCCCCC(=O)Oc1cc(C)c2c(c1C)[C@@H]1OC(=O)[C@@H](C)[C@@H]1CC2 | Non-Toxic | 57.3% | Non-Toxic | Non-Toxic | 50.4% | 37.5% | – | Toxic | Non-Toxic | 4.22% | Toxic | 43.1% | – | – | Activity [21]: 53.12% |
